IDH1 mut inh: inhibitors of human IDH1 R132H; O75874; IDH1 R132H reductase, diaphorase/resazurin fluorescence, 60 min; inhibition, % at 10 µM; hit rate 0.18% among 70,000; AID 624101; in the data active = inhibition above about 34%; inconclusive = no clear call, values can overlap the other calls; inactive = below about 11%
Target sequence (O75874 whole entry R132H): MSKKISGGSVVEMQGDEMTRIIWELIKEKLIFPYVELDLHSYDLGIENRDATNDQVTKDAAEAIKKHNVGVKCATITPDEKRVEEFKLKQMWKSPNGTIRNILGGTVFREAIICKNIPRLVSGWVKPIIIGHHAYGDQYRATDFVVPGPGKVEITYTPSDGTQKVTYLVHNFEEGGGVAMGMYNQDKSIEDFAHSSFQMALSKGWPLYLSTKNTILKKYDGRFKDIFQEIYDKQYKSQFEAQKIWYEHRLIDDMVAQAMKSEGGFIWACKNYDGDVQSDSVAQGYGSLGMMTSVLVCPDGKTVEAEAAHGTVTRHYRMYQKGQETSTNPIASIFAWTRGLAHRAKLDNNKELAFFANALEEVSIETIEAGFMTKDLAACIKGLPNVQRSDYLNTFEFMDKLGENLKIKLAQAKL
T cruzi growth-1: blocks T. cruzi growth in NIH3T3 culture; T. cruzi beta-gal in NIH3T3, GalScreen luminescence, 90 h; inhibition, % at 8.34 µM; hit rate 5.9% among 77,000; AID 624255;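 active = mean inhibition above about 93%, with at least 55% of replicates each passing it, limit read from the data, passing the limit was not always enough; inconclusive = only one of those two conditions holds; inactive = neither condition holds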
GASC1 inh: KDM4C (human) demethylase inhibition | Q9H3R0 | GST-KDM4C 2-372, H3K9me3 peptide, LANCE TR-FRET | inhibition, % at 12.5 µM | hit rate 0.15% among 96,000;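 active = mean replicate inhibition above about 25%, with at least 55% of replicates also reaching it, limit read from the data, passing the limit was not always enough; inconclusive = only one of those two conditions met; inactive = neither condition met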
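System: N-terminal GST-fused human GASC-1 (KDM4C) fragment, residues 2-372; amount: enzyme final amount 10 nM; incubation: reaction 30 min RT, detection step 1 h RT; medium: HEPES buffer, pH 7.5, plus ascorbate; technique: LANCE TR-FRET, Eu antibody, ULight-streptavidin, EDTA, ex 340 nm, em 618/671 nm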
T cruzi growth-2: Trypanosoma cruzi proliferation inhibition; shares compounds with T cruzi growth-1; hit rate 72% among 5,600; inhibition, % at 8.35 µM; T. cruzi beta-gal in NIH3T3, GalScreen luminescence, 90 h;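 active = mean replicate inhibition above about 95% and at least 55% of replicates individually reaching it, limit read from the data; inconclusive = only one of the two criteria is met; inactive = neither criterion is met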
T cruzi growth-3: Trypanosoma cruzi proliferation inhibition; shares compounds with T cruzi growth-1; T. cruzi beta-gal in NIH3T3, GalScreen luminescence, 90 h; inhibition, % at 2.09 µM; hit rate 21% among 5,600;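 active = mean inhibition above about 95%, with at least 55% of replicates also reaching it, limit read from the data; inconclusive = meets just one of the two conditions; inactive = meets neither condition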
3T3 cytotox: NIH/3T3 (mouse) viability loss. shares compounds with T cruzi growth-1. NIH/3T3 viability, CellTiter-Glo ATP luminescence, 90 h. cytotoxicity (signal decrease), % at 8.35 µM. hit rate 14% among 5,600. AID 651742;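 active = mean signal decrease across replicates above about 35% based on untreated-well scatter, with enough replicates individually passing, limit read from the data; inconclusive = no rule stated though some were filed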
3T3 cytotox 2: NIH/3T3 (mouse) viability loss. shares compounds with T cruzi growth-1. NIH/3T3 viability, CellTiter-Glo ATP luminescence, 90 h. inhibition, % at 24.9 µM. hit rate 56% among 5,600;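 active = mean loss of cell viability signal at or above a set limit, and enough replicates individually reaching it; inconclusive = meets only the mean limit or only the replicate share; inactive = meets neither condition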
Large screens that a line does not name were inactive (follow-up assays come after a bar, where shown). Shown is part of a subset that was picked to be rich in hits.

C[C@H]1CN([C@@H](C)CO)C(=O)c2cc(Br)cnc2O[C@@H]1CN(C)Cc1ccncc1	none
CN1c2ccc(-c3ccccc3)cc2[C@@H]2[C@@H](CCN2C(=O)CC2CC2)[C@H]1CO	none (no result: IDH1 mut inh)
COc1ccccc1S(=O)(=O)N(C)C[C@@H]1Oc2ncc(-c3ccc(C)cc3)cc2C(=O)N([C@@H](C)CO)C[C@H]1C	T cruzi growth-1 101.5 | T cruzi growth-2 102.1 | T cruzi growth-3 inactive | 3T3 cytotox inactive | 3T3 cytotox 2 55.3
O=S(=O)(Cc1ccccc1)N1CCCCN2[C@H](CO)[C@H](c3ccc(-c4ccc(F)cc4)cc3)[C@@H]2C1	T cruzi growth-1 100 (no result: IDH1 mut inh) | T cruzi growth-2 99 | T cruzi growth-3 inactive | 3T3 cytotox inactive | 3T3 cytotox 2 105
COc1cccc(NC(=O)c2c(NC(=O)c3cccnc3)sc3c2CCC3)c1	none (no result: T cruzi growth-1, GASC1 inh)
O=C(CSc1nc2ccccc2c(=O)n1-c1ccc(Cl)cc1)Nc1cccc(Cl)c1	none (no result: T cruzi growth-1, GASC1 inh)
C[C@H](CO)N1C[C@H](C)[C@H](CN(C)Cc2ccccc2)Oc2cc(/C=C/c3ccccc3)ccc2S1(=O)=O	T cruzi growth-1 103 | T cruzi growth-2 100 | T cruzi growth-3 100 | 3T3 cytotox inactive | 3T3 cytotox 2 104
COC(=O)CNS(=O)(=O)c1ccccc1[N+](=O)[O-]	none (no result: T cruzi growth-1, GASC1 inh)
COc1ccccc1-c1cnc2c(c1)C(=O)N([C@H](C)CO)C[C@H](C)[C@H](CN(C)Cc1ccc(F)cc1)O2	none (no result: T cruzi growth-1)
C[C@@H]1CCCCO[C@H](CN(C)C(=O)c2ccccc2)[C@@H](C)CN([C@@H](C)CO)C(=O)c2cc(NC(=O)Nc3ccc(C(F)(F)F)cc3)ccc2O1	T cruzi growth-1 inconclusive | T cruzi growth-2 107.4 | T cruzi growth-3 109.6 | 3T3 cytotox inactive | 3T3 cytotox 2 inactive
C[C@@H]1CN([C@@H](C)CO)C(=O)c2c(c3ccccc3n2C)-c2ccccc2CO[C@@H]1CN(C)C(=O)Nc1ccnc(N2CCOCC2)c1	none (no result: IDH1 mut inh, T cruzi growth-1)
C[C@@H]1CN([C@H](C)CO)C(=O)c2cc(NC(=O)CCC(F)(F)F)ccc2O[C@H]1CN(C)CC1CCCCC1	T cruzi growth-1 101 | T cruzi growth-2 inactive | T cruzi growth-3 inactive | 3T3 cytotox inactive | 3T3 cytotox 2 inactive
CCS(=O)(=O)N1CCCCN2[C@H](C1)[C@@H](c1ccc(-c3cccc(C#N)c3)cc1)[C@@H]2CO	none (no result: IDH1 mut inh)
N#C[C@H]1[C@@H](c2ccc(C3=CCCC3)cc2)[C@@H](CO)N1C(=O)C1CCC1	none
CN(C)c1ccc2c(c1)[C@@H]1C[C@H](CC(=O)NCc3ccc(Oc4ccccc4)cc3)O[C@@H](CO)[C@@H]1O2	T cruzi growth-1 153 (no result: GASC1 inh) | T cruzi growth-2 inactive | T cruzi growth-3 inactive | 3T3 cytotox 53 | 3T3 cytotox 2 55
CC(=O)N1[C@@H]2c3ccc(C4=CCCCC4)c(=O)n3C[C@H]1[C@H](CO)[C@H]2C(=O)N[C@H](C)c1ccccc1	none (no result: IDH1 mut inh)
C[C@H](CO)N1C[C@H](C)[C@H](CN(C)Cc2ccc(C(=O)Nc3ccccc3N)cc2)Oc2ccc(NS(=O)(=O)c3cccs3)cc2C1=O	T cruzi growth-1 115 (no result: IDH1 mut inh) | T cruzi growth-2 104 | T cruzi growth-3 inactive | 3T3 cytotox inactive | 3T3 cytotox 2 49
CCS(=O)(=O)N1C[C@@H](C)[C@H](OC)CN(C)C(=O)c2ccc(NC(=O)Nc3ccccc3Cl)cc2OC[C@H]1C	none (no result: IDH1 mut inh, T cruzi growth-1)
CO[C@H]1CN(C)C(=O)c2cc(NC(=O)Nc3cc(F)ccc3F)ccc2OC[C@H](C)N(C(=O)c2cnccn2)C[C@H]1C	none (no result: T cruzi growth-1)
Cc1ccc(-c2nnc(SCC(=O)Nc3ccccc3F)n2C)cc1	none (no result: T cruzi growth-1, GASC1 inh)
O=C(CCCCC(=O)N/N=C/c1coc2ccccc2c1=O)NO	none (no result: T cruzi growth-1, GASC1 inh)
COc1ccccc1-c1cn(CC[C@@H]2CC[C@H](NC(=O)NC(C)C)[C@@H](CO)O2)nn1	none
C[C@H]1CN([C@@H](C)CO)S(=O)(=O)c2ccc(C#CC3CCCCC3)cc2O[C@@H]1CN(C)C	T cruzi growth-1 109 | T cruzi growth-2 109 | T cruzi growth-3 inactive | 3T3 cytotox inactive | 3T3 cytotox 2 104

Compound activity (PubChem)
